Experiments:
Type in all cases: organism-based
[1] = Acute toxicity in Swiss albino mouse assessed as hemoglobin level at 50 mg/kg, po administered once and observed for 7 days (reference value: 17.35 +/- 0.3 gm/dl); conditions: in vivo, 168 h, time 7 day
[2] = Acute toxicity in Swiss albino mouse assessed as relative kidney weight at 5 to 300 mg/kg, po administered once and observed for 7 days; conditions: in vivo, 168 h, dose 5-300 mg/kg, time 7 day
How it was run: (§1)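 Acute oral toxicity per OECD guideline 423; mice 20–25 g, 3 male + 3 female per group, acclimatized 7 days at 22 ± 5 °C, 12 h light/dark. Compound dissolved in minimal DMSO, diluted in 0.7% CMC, single oral dose of 5, 50 or 300 mg/kg; controls given vehicle only. Clinical signs checked hourly on dosing day, then daily. Samples and body weights taken on day 7.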

[3] = Acute toxicity in Swiss albino mouse assessed as creatinine level at 5 mg/kg, po administered once and observed for 7 days (reference value: 0.11 +/- 0.03 mg/dL); conditions: in vivo, 168 h, time 7 day
[4] = Acute toxicity in Swiss albino mouse assessed as albumin at 50 mg/kg, po administered once and observed for 7 days (reference value: 1.62 +/- 0.09 g/dl); conditions: in vivo, 168 h, time 7 day
[5] = Acute toxicity in Swiss albino mouse assessed as SGPT level at 5 mg/kg, po administered once and observed for 7 days (reference value: 12.65 +/- 2.98 U/L); conditions: in vivo, 168 h, time 7 day
[6] = Acute toxicity in Swiss albino mouse assessed as hemoglobin level at 5 mg/kg, po administered once and observed for 7 days (reference value: 17.35 +/- 0.3 gm/dl); conditions: in vivo, 168 h, time 7 day
[7] = Acute toxicity in Swiss albino mouse assessed as creatinine level at 50 mg/kg, po administered once and observed for 7 days (reference value: 0.11 +/- 0.03 mg/dL); conditions: in vivo, 168 h, time 7 day
[8] = Acute toxicity in Swiss albino mouse assessed as triglyceride level at 300 mg/kg, po administered once and observed for 7 days (reference value: 81.12 +/- 7.75 mg/dl); conditions: in vivo, 168 h, time 7 day
[9] = Acute toxicity in Swiss albino mouse assessed as effect on posture at 5 to 300 mg/kg, po administered once and observed for 7 days; conditions: in vivo, 168 h, dose 5-300 mg/kg, time 7 day; how it was run: as §1
[10] = Acute toxicity in Swiss albino mouse assessed as albumin at 5 mg/kg, po administered once and observed for 7 days (reference value: 1.62 +/- 0.09 g/dl); conditions: in vivo, 168 h, time 7 day
[11] = Acute toxicity in Swiss albino mouse assessed as RBC level at 300 mg/kg, po administered once and observed for 7 days (reference value: 9.21 +/- 0.32 /mm3); conditions: in vivo, 168 h, time 7 day
[12] = Acute toxicity in Swiss albino mouse assessed as RBC level at 5 mg/kg, po administered once and observed for 7 days (reference value: 9.21 +/- 0.32 /mm3); conditions: in vivo, 168 h, time 7 day
[13] = Acute toxicity in Swiss albino mouse assessed as creatinine level at 300 mg/kg, po administered once and observed for 7 days (reference value: 0.11 +/- 0.03 mg/dL); conditions: in vivo, 168 h, time 7 day
[14] = Acute toxicity in Swiss albino mouse assessed as absolute lungs weight at 5 to 300 mg/kg, po administered once and observed for 7 days; conditions: in vivo, 168 h, dose 5-300 mg/kg, time 7 day; how it was run: as §1
[15] = Acute toxicity in Swiss albino mouse assessed as effect on response of organism at 5 to 300 mg/kg, po administered once and observed for 7 days; conditions: in vivo, 168 h, dose 5-300 mg/kg, time 7 day; how it was run: as §1
[16] = Acute toxicity in Swiss albino mouse assessed as absolute heart weight at 5 to 300 mg/kg, po administered once and observed for 7 days; conditions: in vivo, 168 h, dose 5-300 mg/kg, time 7 day; how it was run: as §1
[17] = Acute toxicity in Swiss albino mouse assessed as absolute liver weight at 5 to 300 mg/kg, po administered once and observed for 7 days; conditions: in vivo, 168 h, dose 5-300 mg/kg, time 7 day; how it was run: as §1
[18] = Acute toxicity in Swiss albino mouse assessed as bilirubin level at 5 mg/kg, po administered once and observed for 7 days (reference value: 0.44 +/- 0.06 mg/dl); conditions: in vivo, 168 h, time 7 day
[19] = Acute toxicity in Swiss albino mouse assessed as WBC level at 300 mg/kg, po administered once and observed for 7 days (reference value: 8.55 +/- 2.71 /mm3); conditions: in vivo, 168 h, time 7 day
[20] = Acute toxicity in Swiss albino mouse assessed as SGOT level at 5 mg/kg, po administered once and observed for 7 days (reference value: 22.94 +/- 4.04 U/L); conditions: in vivo, 168 h, time 7 day
[21] = Acute toxicity in Swiss albino mouse assessed as SGOT level at 300 mg/kg, po administered once and observed for 7 days (reference value: 22.94 +/- 4.04 U/L); conditions: in vivo, 168 h, time 7 day
[22] = Acute toxicity in Swiss albino mouse assessed as triglyceride level at 5 mg/kg, po administered once and observed for 7 days (reference value: 81.12 +/- 7.75 mg/dl); conditions: in vivo, 168 h, time 7 day
[23] = Acute toxicity in Swiss albino mouse assessed as SGPT level at 300 mg/kg, po administered once and observed for 7 days (reference value: 12.65 +/- 2.98 U/L); conditions: in vivo, 168 h, time 7 day
[24] = Acute toxicity in Swiss albino mouse assessed as ALP level at 50 mg/kg, po administered once and observed for 7 days (reference value: 123.22 +/- 16.04 U/L); conditions: in vivo, 168 h, time 7 day
[25] = Acute toxicity in Swiss albino mouse assessed as ALP level at 5 mg/kg, po administered once and observed for 7 days (reference value: 123.22 +/- 16.04 U/L); conditions: in vivo, 168 h, time 7 day
[26] = Acute toxicity in Swiss albino mouse assessed as absolute brain weight at 5 to 300 mg/kg, po administered once and observed for 7 days; conditions: in vivo, 168 h, dose 5-300 mg/kg, time 7 day; how it was run: as §1
[27] = Acute toxicity in Swiss albino mouse assessed as protein level at 5 mg/kg, po administered once and observed for 7 days (reference value: 2.01 +/- 0.11 mg/ml); conditions: in vivo, 168 h, time 7 day
[28] = Acute toxicity in Swiss albino mouse assessed as absolute kidney weight at 5 to 300 mg/kg, po administered once and observed for 7 days; conditions: in vivo, 168 h, dose 5-300 mg/kg, time 7 day; how it was run: as §1
[29] = Acute toxicity in Swiss albino mouse assessed as body weight at 300 mg/kg, po administered once and observed for 7 days (reference value: 22.75 +/- 0.93 gm); conditions: in vivo, 168 h, time 7 day
[30] = Acute toxicity in Swiss albino mouse assessed as relative spleen weight at 5 to 300 mg/kg, po administered once and observed for 7 days; conditions: in vivo, 168 h, dose 5-300 mg/kg, time 7 day; how it was run: as §1
[31] = Acute toxicity in Swiss albino mouse assessed as effect on gait at 5 to 300 mg/kg, po administered once and observed for 7 days; conditions: in vivo, 168 h, dose 5-300 mg/kg, time 7 day; how it was run: as §1
[32] = Acute toxicity in Swiss albino mouse assessed as hemoglobin level at 300 mg/kg, po administered once and observed for 7 days (reference value: 17.35 +/- 0.3 gm/dl); conditions: in vivo, 168 h, time 7 day
[33] = Acute toxicity in Swiss albino mouse assessed as bilirubin level at 300 mg/kg, po administered once and observed for 7 days (reference value: 0.44 +/- 0.06 mg/dl); conditions: in vivo, 168 h, time 7 day
[34] = Acute toxicity in Swiss albino mouse assessed as absolute spleen weight at 5 to 300 mg/kg, po administered once and observed for 7 days; conditions: in vivo, 168 h, dose 5-300 mg/kg, time 7 day; how it was run: as §1
[35] = Acute toxicity in Swiss albino mouse assessed as body weight at 50 mg/kg, po administered once and observed for 7 days (reference value: 22.75 +/- 0.93 gm); conditions: in vivo, 168 h, time 7 day
[36] = Acute toxicity in Swiss albino mouse assessed as ALP level at 300 mg/kg, po administered once and observed for 7 days (reference value: 123.22 +/- 16.04 U/L); conditions: in vivo, 168 h, time 7 day

SMILES | Activity [1] [g/dL] | Activity [2] | Activity [3] [mg/dL] | Activity [4] [g/dL] | Activity [5] [U/L] | Activity [6] [g/dL] | Activity [7] [mg/dL] | Activity [8] [mg/dL] | Activity [9] | Activity [10] [g/dL] | Activity [11] [million/mm3] | Activity [12] [million/mm3] | Activity [13] [mg/dL] | Activity [14] | Activity [15] | Activity [16] | Activity [17] | Activity [18] [mg/dL] | Activity [19] [thousands/mm3] | Activity [20] [U/L] | also measured
COc1ccc2c(c1)c(Cc1ccc(OCCN(C)C)cc1)c(-c1cc(OC)c(OC)c(OC)c1)n2Cc1ccc(OCCN(C)C)cc1 | 17.01 | Non-Toxic | 0.12 | 1.43 | 14.47 | 16.59 | 0.14 | 91.2 | Non-Toxic | 1.52 | 9.45 | 9.67 | 0.15 | Non-Toxic | Non-Toxic | Non-Toxic | Non-Toxic | 0.3 | 5.53 | 22.11 | Activity [21]: 27.73 U/L; Activity [22]: 63.83 mg/dL; Activity [23]: 16 U/L; Activity [24]: 106.88 U/L; Activity [25]: 97.53 U/L; Activity [26]: Non-Toxic; Activity [27]: 1.61 mg/mL; Activity [28]: Non-Toxic; Activity [29]: 21.88 g; Activity [30]: Non-Toxic; Activity [31]: Non-Toxic; Activity [32]: 15.96 g/dL; Activity [33]: 0.36 mg/dL; Activity [34]: Non-Toxic; Activity [35]: 21.31 g; Activity [36]: 98.7 U/L
COc1ccc2c(c1)c(Cc1ccc(OC(C)CN(C)C)cc1)c(-c1cc(OC)c(OC)c(OC)c1)n2Cc1ccc(OC(C)CN(C)C)cc1 (configuration not stated) | 15.21 | Non-Toxic | 0.12 | 1.29 | 11.82 | 15.83 | 0.12 | 86.58 | Non-Toxic | 1.48 | 7.96 | 9.12 | 0.14 | Non-Toxic | Non-Toxic | Non-Toxic | Non-Toxic | 0.34 | 5.6 | 28.86 | Activity [21]: 33.25 U/L; Activity [22]: 105.82 mg/dL; Activity [23]: 19.12 U/L; Activity [24]: 84.85 U/L; Activity [25]: 87.76 U/L; Activity [26]: Non-Toxic; Activity [27]: 1.57 mg/mL; Activity [28]: Non-Toxic; Activity [29]: 22.75 g; Activity [30]: Non-Toxic; Activity [31]: Non-Toxic; Activity [32]: 15.54 g/dL; Activity [33]: 0.36 mg/dL; Activity [34]: Non-Toxic; Activity [35]: 23.48 g; Activity [36]: 74.12 U/L

From ChEMBL document CHEMBL4811308, “Design, synthesis and broad spectrum antibreast cancer activity of diarylindoles via induction of apoptosis in aggressive breast cancer cells” (Bioorg Med Chem, 2021)
